Experiments:
Adenosine receptor A2a [1] = biological target: T1, Adenosine receptor A2a (Homo sapiens, UniProt P29274); assay: Displacement of [3H]2-[p-(2-carboxyethyl)phenylethylamino]-5'-N-ethylcarboxamido-adenosine from human A2A adenosine receptor expressed in HEK293 cell membranes after 60 mins
Adenosine receptor A1 = biological target: T2, Adenosine receptor A1 (Homo sapiens, UniProt P30542); assay: Displacement of [3H]N6-phenylisopropyladenosine from human A1 adenosine receptor expressed in CHO cell membranes after 60 mins
T2 sequence (P30542 whole entry): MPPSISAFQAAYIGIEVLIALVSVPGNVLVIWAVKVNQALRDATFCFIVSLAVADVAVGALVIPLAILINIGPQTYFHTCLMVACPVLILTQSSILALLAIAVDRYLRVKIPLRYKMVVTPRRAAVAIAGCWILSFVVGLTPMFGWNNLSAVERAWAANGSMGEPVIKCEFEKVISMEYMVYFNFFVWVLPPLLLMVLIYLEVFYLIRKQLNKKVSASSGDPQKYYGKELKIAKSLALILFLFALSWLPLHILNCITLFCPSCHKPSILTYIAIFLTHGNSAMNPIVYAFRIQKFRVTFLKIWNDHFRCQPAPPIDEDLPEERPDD
Method in brief: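 Membranes (40 µg/tube) from CHO cells stably expressing human A1 AR were incubated with 1 nM [3H]R-PIA in 50 mM Tris·HCl pH 7.4 with 10 mM MgCl2, at 25°C for 60 min. Nonspecific binding was defined with 10 µM CPA.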

Adenosine receptor A3 = biological target: T3, Adenosine receptor A3 (Homo sapiens, UniProt P0DMS8); assay: Displacement of [125I]N6-(4-amino-3-iodobenzyl)adenosine-5'-N-methyluronamide from human A3 adenosine receptor expressed in CHO cell membranes after 60 mins
T3 sequence (P0DMS8 whole entry): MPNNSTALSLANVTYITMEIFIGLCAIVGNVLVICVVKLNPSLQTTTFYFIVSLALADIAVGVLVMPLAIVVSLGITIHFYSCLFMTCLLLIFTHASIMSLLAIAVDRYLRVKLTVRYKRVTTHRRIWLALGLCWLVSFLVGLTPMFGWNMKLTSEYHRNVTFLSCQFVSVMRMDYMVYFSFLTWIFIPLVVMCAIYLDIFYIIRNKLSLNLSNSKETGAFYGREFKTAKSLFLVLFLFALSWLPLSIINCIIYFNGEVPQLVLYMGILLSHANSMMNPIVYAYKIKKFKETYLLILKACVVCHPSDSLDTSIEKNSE

Adenosine receptor A2a [2] = biological target: T1, Adenosine receptor A2a; assay: Agonist activity at human A2A adenosine receptor expressed in CHO cells assessed as stimulation of forskolin-induced cAMP production at 10 uM preincubated for 45 mins prior forskolin treatment measured after 15 mins by liquid scintillation spectrometry relative to 2-[p-(2-carboxyethyl)phenylethylamino]-5'-N-ethylcarboxamido-adenosine; assay type: functional, cell-based
Method in brief: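 CHO cells expressing human A2A AR; test compound at a single concentration of 10 µM; cyclic AMP production measured and expressed as mean percentage of the response to the full agonist CGS21680 (10 µM).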

Adenosine receptor A2a [3] = biological target: T1, Adenosine receptor A2a; assay: Binding affinity to A2A adenosine receptor
[4] = Displacement of [1251]PAPAAPEC from A2A adenosine receptor expressed in bovine striatal membranes after 1 hr by gamma counting; assay type: cell membranes, Bos taurus, Striatum, Membrane

T1 sequence (P29274 whole entry): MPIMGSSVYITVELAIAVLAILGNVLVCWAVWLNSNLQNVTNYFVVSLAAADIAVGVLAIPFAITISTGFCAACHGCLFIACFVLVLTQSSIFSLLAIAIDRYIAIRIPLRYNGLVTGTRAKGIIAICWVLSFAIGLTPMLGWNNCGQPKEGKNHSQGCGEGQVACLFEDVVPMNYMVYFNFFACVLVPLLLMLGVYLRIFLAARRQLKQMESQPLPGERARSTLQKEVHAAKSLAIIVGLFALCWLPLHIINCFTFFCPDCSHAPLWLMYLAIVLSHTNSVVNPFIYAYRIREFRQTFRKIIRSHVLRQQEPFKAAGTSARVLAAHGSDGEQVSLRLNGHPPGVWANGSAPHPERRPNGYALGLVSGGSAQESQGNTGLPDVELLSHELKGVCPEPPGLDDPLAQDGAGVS

| Ki (Adenosine receptor A2a [3]) [nM] | SMILES | Ki (Adenosine receptor A2a [1]) [nM] | Ki (Adenosine receptor A1) [nM] | Ki (Adenosine receptor A3) [nM] | Emax (Adenosine receptor A2a [2]) [%] | Ki [4] [nM] |
| --- | --- | --- | --- | --- | --- | --- |
|  | CCNC(=O)[C@H]1O[C@@H](n2cnc3c(N)nc(NCCc4ccc(CCC(=O)N[C@H](Cc5c[nH]cn5)C(=O)O)cc4)nc32)[C@H](O)[C@@H]1O | 40 | 350 | 320 | 106 |  |
|  | CCNC(=O)[C@H]1O[C@@H](n2cnc3c(N)nc(NCCc4ccc(CCC(=O)N[C@@H](CC(=O)O)C(=O)O)cc4)nc32)[C@H](O)[C@@H]1O | 180 | 1900 | 1460 | 94.8 |  |
|  | CCNC(=O)[C@H]1O[C@@H](n2cnc3c(N)nc(NCCc4ccc(CCC(=O)N[C@H](Cc5c[nH]c6ccccc56)C(=O)OC)cc4)nc32)[C@H](O)[C@@H]1O | 130 | 1610 | 250 | 119 |  |
|  | CCNC(=O)[C@H]1O[C@@H](n2cnc3c(N)nc(NCCc4ccc(CCC(=O)N[C@H](Cc5c[nH]c6ccccc56)C(=O)O)cc4)nc32)[C@H](O)[C@@H]1O | 130 | 2160 | 520 | 113 |  |
|  | CCNC(=O)[C@H]1O[C@@H](n2cnc3c(N)nc(NCCc4ccc(CCC(=O)N[C@@H](Cc5ccccc5)C(=O)OC)cc4)nc32)[C@H](O)[C@@H]1O | 160 | 1080 |  | 111 |  |
| 20.1 | O=C(NCCN1CCCCC1)c1nc(NCC(c2ccccc2)c2ccccc2)c2ncn([C@@H]3O[C@H](CO)[C@@H](O)[C@H]3O)c2n1 |  |  |  |  |  |
|  | CCNC(=O)[C@H]1O[C@@H](n2cnc3c(N)nc(NCCc4ccc(CCC(=O)N[C@H](Cc5ccccc5)C(=O)O)cc4)nc32)[C@H](O)[C@@H]1O | 34 | 550 | 140 | 93.4 |  |
|  | CCNC(=O)[C@H]1O[C@@H](n2cnc3c(N)nc(NCCc4ccc(CCC(=O)N[C@@H](Cc5ccccc5)C(=O)O)cc4)nc32)[C@H](O)[C@@H]1O | 63.7 | 640 | 260 | 103 |  |
|  | CCNC(=O)[C@H]1O[C@@H](n2cnc3c(N)nc(NCCc4ccc(CCC(=O)N[C@@H](Cc5c[nH]c6ccccc56)C(=O)O)cc4)nc32)[C@H](O)[C@@H]1O | 71.7 | 1060 | 200 | 95.8 |  |
| 168 | COc1cc(OC)cc([C@@H](CNc2ncnc3c2ncn3[C@@H]2O[C@H](CO)[C@@H](O)[C@H]2O)c2ccccc2C)c1 |  |  |  |  |  |
|  | CCNC(=O)[C@H]1O[C@@H](n2cnc3c(N)nc(NCCc4ccc(CCC(=O)N[C@@H](Cc5c[nH]cn5)C(=O)O)cc4)nc32)[C@H](O)[C@@H]1O |  |  |  | 105 |  |
|  | CCNC(=O)[C@H]1O[C@@H](n2cnc3c(N)nc(NCCc4ccc(CCC(=O)N[C@H](CC(=O)O)C(=O)O)cc4)nc32)[C@H](O)[C@@H]1O | 110 | 1180 | 790 | 94.3 |  |
| 56 | CCNC(=O)[C@H]1C[C@@H](n2cnc3c(N[C@H](CC)Cc4sccc4Cl)ccnc32)[C@H](O)[C@@H]1O |  |  |  |  |  |
|  | CCNC(=O)[C@H]1O[C@@H](n2cnc3c(N)nc(NCCc4ccc(CCC(=O)N[C@H](Cc5ccccc5)C(=O)OC)cc4)nc32)[C@H](O)[C@@H]1O | 84.3 | 1230 |  | 92.6 |  |
|  | CCNC(=O)[C@H]1O[C@@H](n2cnc3c(N)nc(NCCc4ccc(CCC(=O)N[C@H](CCCN=C(N)N)C(=O)O)cc4)nc32)[C@H](O)[C@@H]1O | 50 | 990 | 220 |  |  |
|  | CCNC(=O)[C@H]1O[C@@H](n2cnc3c(N)nc(NCCc4ccc(CCC(=O)N[C@@H](Cc5c[nH]c6ccccc56)C(=O)OC)cc4)nc32)[C@H](O)[C@@H]1O | 87.2 | 1670 | 140 | 104 |  |
|  | CCNC(=O)[C@H]1O[C@@H](n2cnc3c(N)nc(NCCc4ccc(CCC(=O)N[C@@H](CCCNC(=N)N)C(=O)O)cc4)nc32)[C@H](O)[C@@H]1O |  |  |  | 94.5 |  |
|  | CCNC(=O)[C@H]1O[C@@H](n2cnc3c(N)nc(NCCc4ccc(CCC(=O)N[C@@H](Cc5cnc[nH]5)C(=O)O)cc4)nc32)[C@H](O)[C@@H]1O | 110 | 1000 | 830 |  |  |
|  | CCNC(=O)[C@H]1O[C@@H](n2cnc3c(N)nc(NCCc4ccc(CCC(=O)NCCNC(=S)Nc5ccc(N=C=S)cc5)cc4)nc32)[C@H](O)[C@@H]1O |  |  |  |  | 7.1 |
|  | CCNC(=O)[C@H]1O[C@@H](n2cnc3c(N)nc(NCCc4ccc(CCC(=O)N[C@@H](CCCN=C(N)N)C(=O)O)cc4)nc32)[C@H](O)[C@@H]1O | 100 | 1110 | 620 |  |  |
|  | CCNC(=O)[C@H]1O[C@@H](n2cnc3c(N)nc(NCCc4ccc(CCC(=O)N[C@H](CCCNC(=N)N)C(=O)O)cc4)nc32)[C@H](O)[C@@H]1O |  |  |  | 94.7 |  |
